By inhibition is commonly meant the change of the read-out against control, counted positive when it falls. Usually IC50 stands for the point on the concentration scale where inhibition reaches its midpoint.

The source of these data is ChEMBL document CHEMBL4052630, “Design, synthesis and evaluation of scutellarein-O-acetamidoalkylbenzylamines as potential multifunctional agents for the treatment of Alzheimer's disease” (Eur J Med Chem, 2017).

For data set [1], the species on record is Rattus norvegicus. Put plainly: Selectivity index, ratio of IC50 for rat serum BuChE to IC50 for rat cortex homogenate AChE. The gist of the method:
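Modified Ellman assay. AChE from 5% rat cortex homogenate, pre-incubated 5 min with iso-OMPA (4.0 mmol/L). BuChE from 25% rat serum. Enzyme incubated with compound (<1% DMSO) and acetyl- or butyrylthiocholine iodide (1 mmol/L) in phosphate buffer pH 7.4 for 15 min at 37 °C. DTNB added, read at 405 nm. IC50 from 3 independent experiments. Index = BuChE IC50/AChE IC50.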

Data set [2] has as its system PC-12. Put plainly: Neuroprotective activity against H2O2 induced cell injury in rat PC12 cells assessed as increase in cell viability preincubated for 24 hrs followed by incubation with H2O2 for 2 hrs measured after 24 hrs by MTT assay. It is filed as functional, cell-based. The gist of the method:
(§1)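 PC12 cells in phenol-red-free DMEM with 10% FCS, plated at 10^5 cells/well. Cells preincubated 24 h with compound (1.0 or 10.0 µM; dissolved in 2% DMSO, diluted in PBS), then exposed to H2O2 100 µM for 2 h. Medium replaced; viability assessed 24 h later by MTT (4 h, 37 °C), lysis in DMF/SDS, A590.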

For data set [3], the system named is Mus musculus. Put plainly: Reversal of scopolamine-induced memory impairment in po dosed Kunming mouse assessed as increase in step-down latency time administered 60 mins prior to training trial followed by scopolamine challenge at 30 mins post dose measured 24 hrs after training trial by passive avoidance test. It is filed as functional, organism-based. The gist of the method:
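Kunming mice, 18–22 g, six weeks old, either sex; 10 per group. Oral dosing 1 h before training (test compound 3.67, 7.33, 22 mg/kg; donepezil 5.0 mg/kg), scopolamine 3 mg/kg i.p. 30 min later. Training: 0.5 mA, 2 s foot shock on stepping off the block. Step-down latency measured 24 h later. Mean ± SEM.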

Data set [4] can be described thus: Cytotoxicity against human SH-SY5Y cells assessed as cell viability at 100 uM after 24 hrs by MTT assay relative to control. It is filed as cell-based. The conditions noted are these: read-out: Activity. The method, boiled down:
(§2)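 SH-SY5Y cells grown in DMEM with 10% FBS at 37 °C, 5% CO2, seeded 4 × 10^4 cells/well and incubated 24 h. Compounds given at 1, 10 and 100 µM (1% DMSO final) for 24 h. MTT (5 mg/ml) added for 4 h, cells lysed overnight in DMF/SDS, absorbance read at 590 nm against control. Three independent experiments.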

Data set [5] in a line: Metal chelating activity assessed as disaggregation of Cu2+ induced amyloid beta (1 to 42) fibrils at 25 uM treated for 24 hrs post Cu2+ treatment for 24 hrs by ThT-based fluorometric method relative to control. The gist of the method: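 Fibrils preformed from Aβ1-42 (25 µM) plus Cu2+ (25 µM) in 20 mM HEPES pH 6.6, 150 mM NaCl, 24 h at 37 °C. Compound (25 µM) then added for another 24 h at 37 °C. Thioflavin T (5 µM, glycine-NaOH pH 8.5) fluorescence read at ex 446/em 490 nm. Triplicate.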

The target of data set [6] is Amyloid-beta precursor protein (Homo sapiens) (UniProt P05067). Briefly: Inhibition of amyloid beta (1 to 42) (unknown origin) self-induced aggregation after 24 hrs by ThT-based fluorometric method. The gist of the method: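 Aβ1-42 (25 µM final) incubated 24 h at 37 °C with or without compound (1-50 µM) in 50 mM phosphate buffer pH 7.4. Thioflavin T (5 µM in glycine-NaOH pH 8.5) then added, fluorescence read at ex 446/em 490 nm. Inhibition = (1-IFi/IFc)×100 after background subtraction. Run in triplicate.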

Data set [7] concerns SH-SY5Y. Put plainly: Cytotoxicity against human SH-SY5Y cells assessed as reduction in cell viability up to 10 uM after 24 hrs by MTT assay. It is filed as cell-based. The method, boiled down: as §2
(Tetrazolium dyes change colour on reduction, which living cells bring about.)

The nature of data set [8]: Metal chelating activity assessed as compound-Al3+ complex formation by measuring shift in maximum absorption wavelength at 37.5 uM after 30 mins by UV-vis spectrophotometric method. The gist of the method:
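UV absorption scanned from 200 to 600 nm after 30 min at room temperature in methanol. Compound and each metal salt (CuCl2, ZnCl2, AlCl3, FeSO4) were at 37.5 µM final. Spectra compared with and without metal.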

Data set [9] concerns the target T1, Acetylcholinesterase (Rattus norvegicus, UniProt P37136).
T1 sequence (P37136 whole entry): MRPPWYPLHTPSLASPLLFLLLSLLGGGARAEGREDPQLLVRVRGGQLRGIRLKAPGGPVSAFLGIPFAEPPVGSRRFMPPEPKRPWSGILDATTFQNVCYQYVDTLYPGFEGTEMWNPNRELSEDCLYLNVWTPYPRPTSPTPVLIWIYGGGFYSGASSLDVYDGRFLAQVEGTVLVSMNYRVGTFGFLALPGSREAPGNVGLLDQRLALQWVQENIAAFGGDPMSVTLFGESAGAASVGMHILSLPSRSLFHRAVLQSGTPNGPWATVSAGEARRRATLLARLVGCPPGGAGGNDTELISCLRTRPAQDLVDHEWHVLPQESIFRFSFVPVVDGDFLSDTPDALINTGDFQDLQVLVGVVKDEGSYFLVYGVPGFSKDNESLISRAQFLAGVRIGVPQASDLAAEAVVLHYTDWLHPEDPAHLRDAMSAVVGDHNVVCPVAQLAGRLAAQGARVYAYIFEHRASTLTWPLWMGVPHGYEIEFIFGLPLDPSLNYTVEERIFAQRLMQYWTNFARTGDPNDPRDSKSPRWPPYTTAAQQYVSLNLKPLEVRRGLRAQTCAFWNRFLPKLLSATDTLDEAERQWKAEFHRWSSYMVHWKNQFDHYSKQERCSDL
Briefly: Inhibition of rat cortex homogenate AChE using acetylthiocholine iodide as substrate after 15 mins in presence of BuChE inhibitor iso-OMPA by Ellman's method.

Data set [10] deals with Amyloid-beta precursor protein (Homo sapiens) (UniProt P05067). Briefly: Inhibition of amyloid beta (1 to 42) (unknown origin) self aggregation at 25 uM after 24 hrs by ThT-based fluorometric method relative to control. The method, boiled down:
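Aβ1-42 (25 µM final) incubated at 37 °C for 24 h ± compound in 50 mM phosphate buffer pH 7.4, with DMSO stocks diluted in buffer. Then 5 µM thioflavin T in 50 mM glycine-NaOH pH 8.5 was added and read at ex 446/em 490 nm. Run in triplicate. % inhibition = (1−IFi/IFc)×100 after background subtraction.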

Data set [11] has as its system PC-12. Put plainly: Neuroprotective activity against H2O2-induced cell injury in rat PC12 cells assessed as cell viability at 10 uM preincubated for 24 hrs followed by incubation with H2O2 for 2 hrs measured after 24 hrs by MTT assay (reference value: 43.9%). It is filed as functional. The conditions noted are these: read-out: Activity. The method, boiled down: as §1

For data set [12], the target named is Acetylcholinesterase (Homo sapiens, UniProt P22303). Briefly: Inhibition of human erythrocyte AChE using acetylthiocholine iodide as substrate after 15 mins by Ellman's method. Background: DTNB colorimetry detects thiols as they appear.

Activity calls are given as the source filed them. The calls are words filed in the database; no cut-off is given here.

Sequence of Amyloid-beta precursor protein (Homo sapiens) (P05067 whole entry): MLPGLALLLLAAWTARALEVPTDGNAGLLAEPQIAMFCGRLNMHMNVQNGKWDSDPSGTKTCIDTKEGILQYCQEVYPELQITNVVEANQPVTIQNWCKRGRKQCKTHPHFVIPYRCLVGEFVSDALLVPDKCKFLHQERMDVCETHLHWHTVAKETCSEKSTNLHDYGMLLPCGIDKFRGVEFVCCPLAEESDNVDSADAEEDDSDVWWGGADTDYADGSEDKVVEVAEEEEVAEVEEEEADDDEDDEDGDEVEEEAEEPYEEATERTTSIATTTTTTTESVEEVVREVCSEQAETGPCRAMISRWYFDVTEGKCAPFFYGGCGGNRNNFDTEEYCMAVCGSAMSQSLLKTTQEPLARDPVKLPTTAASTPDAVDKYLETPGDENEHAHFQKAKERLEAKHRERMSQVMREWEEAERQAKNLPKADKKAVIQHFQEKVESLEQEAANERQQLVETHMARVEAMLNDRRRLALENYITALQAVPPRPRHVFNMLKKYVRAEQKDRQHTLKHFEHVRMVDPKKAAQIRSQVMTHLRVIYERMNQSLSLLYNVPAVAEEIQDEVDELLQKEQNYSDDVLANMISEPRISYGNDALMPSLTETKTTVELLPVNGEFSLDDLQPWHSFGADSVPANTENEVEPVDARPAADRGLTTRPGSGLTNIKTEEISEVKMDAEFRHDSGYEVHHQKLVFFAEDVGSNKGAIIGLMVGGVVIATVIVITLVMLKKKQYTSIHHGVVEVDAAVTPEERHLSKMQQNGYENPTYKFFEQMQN
Sequence of Acetylcholinesterase (Homo sapiens, UniProt P22303) (P22303 whole entry): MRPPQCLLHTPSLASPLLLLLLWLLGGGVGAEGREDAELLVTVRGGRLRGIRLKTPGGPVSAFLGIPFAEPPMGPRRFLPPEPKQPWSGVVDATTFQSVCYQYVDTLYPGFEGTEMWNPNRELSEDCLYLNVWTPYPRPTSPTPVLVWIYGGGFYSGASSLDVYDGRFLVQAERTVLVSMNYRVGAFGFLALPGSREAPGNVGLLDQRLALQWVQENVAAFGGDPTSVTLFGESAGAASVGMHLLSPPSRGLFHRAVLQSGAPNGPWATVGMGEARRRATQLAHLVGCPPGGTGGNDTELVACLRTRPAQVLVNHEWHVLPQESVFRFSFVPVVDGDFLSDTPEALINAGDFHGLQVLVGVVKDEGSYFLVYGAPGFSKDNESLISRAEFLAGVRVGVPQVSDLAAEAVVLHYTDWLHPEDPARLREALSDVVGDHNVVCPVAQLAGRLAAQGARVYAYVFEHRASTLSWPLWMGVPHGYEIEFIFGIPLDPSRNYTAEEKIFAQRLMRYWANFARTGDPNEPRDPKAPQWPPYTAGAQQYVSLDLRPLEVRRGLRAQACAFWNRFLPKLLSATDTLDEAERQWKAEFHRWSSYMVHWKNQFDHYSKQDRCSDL

As for `CCN(CCCCNC(=O)COc1ccc(-c2cc(=O)c3c(O)c(OC)c(OC)cc3o2)cc1)Cc1ccccc1OC`, in data set [1], the Ratio IC50 is more than 9800. Further, the Activity result in data set [2] was “Dose-dependent effect”; in [3], “Dose-dependent effect”; in [5] it was 66.3%; in data set [7] it was “Non-Toxic”. Moreover, the viability at 24 h, 100 µM in data set [4] amounted to 82.4%. Further, the inhibition result is “Dose-dependent effect” in [6] and 57.1% in data set [10]. The outcome in [8] was Active. Moreover, the half-inhibitory concentration (IC50) in data set [9] was found to be 51 nM; in data set [12], 39 nM. Also, the viability at 10 µM in data set [11] is 82.7%.
